Measured values: ChEMBL document CHEMBL1148371, “Sulfonyl-containing aldophosphamide analogues as novel anticancer prodrugs targeted against cyclophosphamide-resistant tumor cell lines” (J Med Chem, 2004)

Columns and labels:
V79 = test: In vitro cytotoxicity against V-79 chinese hamster lung fibroblasts (3 hr drug exposure time) by clonogenic assay; type: functional, cell-based; settings: Cricetulus griseus, V79, 3 h
Outline: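 Subcloned V-79 cells in MEM with 10% heat-inactivated FBS were used. 500 log-phase cells per dish were seeded and left 12–15 h. Cells were exposed to drug or solvent for 3 h at 37 °C, rinsed with HBSS, and grown 5–6 days. Colonies were fixed with EtOH, stained with crystal violet and counted against solvent control. IC50 (50% loss of clonogenic survival) came from the semilog concentration–survival plot; three experiments.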

[1] = Half life period in phosphate buffer (0.2 M); type: ADME
P388 [2] = test: In vivo antitumor activity against P388/0 (wild) leukemia in mice measured by increase in life span after 100 mg/kg compound administration; type: functional; settings: Mus musculus
Outline: (§1)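 CD2F1 mice (24–26 g) were implanted ip with 10^6 P388/0 or P388/CPA leukemia cells on day 0. A single ip dose (100, 200 or 400 mg/kg) in saline or saline–Tween 80 was given on day 1; vehicle controls were included. Five mice were used per dose. Survival was followed for 33 days against untreated controls and reported as % increase in life span and number of long-term survivors.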

[3] = In vivo antitumor activity against P388/0 (wild) leukemia in mice measured by increase in life span after 200 mg/kg compound administration; Toxic; type: toxicity, organism-based; set-up: dose 200 mg/kg; settings: mouse; outline: as §1
P388 [4] = test: In vivo antitumor activity against P388/0 (wild) leukemia in mice measured by increase in life span after 400 mg/kg compound administration; type: functional; settings: Mus musculus; outline: as §1
P388 [5] = test: In vivo antitumor activity against P388/0 (wild) leukemia in mice measured by increase in life span after 200 mg/kg compound administration; type: functional; settings: Mus musculus; outline: as §1
P388/CPA [6] = test: In vivo antitumor activity against P388/CPA leukemia (resistant) in mice measured by increase in life span after 200 mg/kg compound administration; type: functional; settings: Mus musculus; outline: as §1
P388/CPA [7] = test: In vivo antitumor activity against P388/CPA leukemia in mice (resistant) measured by increase in life span after 100 mg/kg compound administration; type: functional; settings: Mus musculus; outline: as §1
[8] = Half life period in phosphate buffer (0.08 M); type: ADME
Outline: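 Prodrug was incubated in 0.08 M phosphate buffer pH 7.4 at 37 °C with shaking, mostly at 3–9 mM (0.8 or 0.3 mM for some). Incubation was stopped with 2.0 M acetate pH 5.0 plus EtOH. Parent compound was quantified by silica TLC (UV 254 nm or NBP stain) and densitometry against a zero-time control. kobs came from the ln(% remaining) versus time slope; t1/2 = 0.693/kobs.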

P388 [9] = test: Number of long-term (33-day) survival P388/0 (wild) leukemia mice (5) after 400 mg/kg compound administration; type: functional, Mus musculus; outline: as §1
P388/CPA [10] = test: In vivo antitumor activity against P388/CPA leukemia (resistant) in mice measured by increase in life span after 400 mg/kg compound administration; type: functional; settings: Mus musculus; outline: as §1
[11] = Half life period in human plasma using phosphate buffer (0.08 M); type: ADME, cell-free
[12] = In vivo antitumor activity against P388/CPA leukemia (resistant) in mice measured by increase in life span after 400 mg/kg compound administration; Toxic; type: toxicity, organism-based; set-up: dose 400 mg/kg; settings: mouse; outline: as §1
[13] = In vivo antitumor activity against P388/0 (wild) leukemia in mice measured by increase in life span after 400 mg/kg compound administration; Toxic; type: toxicity, organism-based; set-up: dose 400 mg/kg; settings: mouse; outline: as §1

| SMILES | IC50 (V79) | half-life [1] | ILS at 100 mg/kg (P388 [2]) | ILS [3] | ILS at 400 mg/kg (P388 [4]) | ILS at 200 mg/kg (P388 [5]) | ILS at 200 mg/kg (P388/CPA [6]) | ILS at 100 mg/kg (P388/CPA [7]) | half-life [8] | Number (P388 [9]) | ILS at 400 mg/kg (P388/CPA [10]) | half-life [11] | ILS [12] | ILS [13] |
| --- | --- | --- | --- | --- | --- | --- | --- | --- | --- | --- | --- | --- | --- | --- |
| Cc1ccc(SCCO)cc1 | 69.1 µM |  |  |  |  |  |  |  |  |  |  |  |  |  |
| O=P(O)(NCCCl)NCCCl [PALIFOSFAMIDE] | 60.9 µM | 1 h | 92% | Toxic |  |  |  |  |  |  |  |  |  |  |
| CSCCOc1ccc([N+](=O)[O-])c([N+](=O)[O-])c1 | 69.1 µM |  |  |  |  |  |  |  |  |  |  |  |  |  |
| O=[N+]([O-])c1ccc(SCCO)cc1 | 69.1 µM |  |  |  |  |  |  |  |  |  |  |  |  |  |
| Cc1ccc(SCCOP(N)(=O)N(CCCl)CCCl)cc1 (stereo not given) | 69.1 µM |  |  |  |  |  |  |  |  |  |  |  |  |  |
| CSCC(OP(=O)(N(CCCl)CCCl)N(CCCl)CCCl)c1ccccc1 (stereo not given) | 69.1 µM |  |  |  |  |  |  |  |  |  |  |  |  |  |
| CS(=O)(=O)CCOP(=O)(NCCCl)NCCCl | 68 µM |  | 33% |  | 100% | 52% | 84% | 20% | 6.4 h | 1 | 108% | 2.2 h |  |  |
| CS(=O)(=O)CC(OP(=O)(N(CCCl)CCCl)N(CCCl)CCCl)c1ccccc1 (stereo not given) | 15.2 µM |  | 10% |  | 20% | 20% | 20% | 4% | 1.8 h |  | 60% | 1 h |  |  |
| O=P(NCCCl)(NCCCl)OCCS(=O)(=O)c1ccccc1 | 13.9 µM |  | 33% |  | 33% | 33% | 28% | 20% | 6.4 h |  | 60% | 2.6 h |  |  |
| CSCCOP(=O)(N(CCCl)CCCl)N(CCCl)CCCl | 69.1 µM |  |  |  |  |  |  |  |  |  |  |  |  |  |
| CS(=O)(=O)CCOc1ccc([N+](=O)[O-])c([N+](=O)[O-])c1 | 69.1 µM |  |  |  |  |  |  |  |  |  |  |  |  |  |
| CS(=O)(=O)CCOP(=O)(N(CCCl)CCCl)N(CCCl)CCCl | 24.1 µM |  | 10% |  | 30% | 10% | 28% | 12% | 7.2 h |  | 60% | 1.6 h |  |  |
| O=[N+]([O-])c1ccc(S(=O)(=O)CCOP(=O)(N(CCCl)CCCl)N(CCCl)CCCl)cc1 | 1.8 µM |  | 100% |  |  | 120% | 68% | 84% | 0.69 h |  |  | 0.37 h | Toxic | Toxic |
| CSCCO | 69.1 µM |  |  |  |  |  |  |  |  |  |  |  |  |  |
| Cc1ccc(S(=O)(=O)CCOP(N)(=O)N(CCCl)CCCl)cc1 (stereo not given) | 11.5 µM |  | 20% |  | 90% | 50% | 28% | 28% | 12.8 h |  | 44% | 4.8 h |  |  |
| Cc1ccc(S(=O)(=O)CCOP(=O)(NCCCl)NCCCl)cc1 | 9.5 µM |  | 23% |  | 23% | 14% | 12% | 4% | 12.1 h |  | 36% | 4.4 h |  |  |
| O=[N+]([O-])c1ccc(S(=O)(=O)CCOP(=O)(NCCCl)NCCCl)cc1 | 2.1 µM |  | 71% |  |  | 138% | 92% | 60% | 0.08 h |  |  | < 0.01 h | Toxic | Toxic |
